Shown are actives, neighbours in structure and some others; about 5.4% of the full set was active somewhere.
PLAP act: activates human placental alkaline phosphatase. purified PLAP enzyme, luminescent substrate read-out; hits give high values. activation fold at 20 µM. actives 1.2% (n = 96,000). AID 696; in the data active means activation fold above about 2
PostGolgi ctrl: yeast control strain growth, post-Golgi counter-screen; efflux-deficient yeast background strain, growth absorbance A615, 16 h; inhibition, % at 10 µM; actives 5% (n = 98,000)
HePTP inh: blocks human HePTP tyrosine phosphatase; recombinant HePTP phosphatase activity, OD absorbance; inhibition, % at 20 µM; actives 0.64% (n = 110,000); AID 521; in the data active means inhibition above about 50%
Target sequence (P35236 whole entry, looked up): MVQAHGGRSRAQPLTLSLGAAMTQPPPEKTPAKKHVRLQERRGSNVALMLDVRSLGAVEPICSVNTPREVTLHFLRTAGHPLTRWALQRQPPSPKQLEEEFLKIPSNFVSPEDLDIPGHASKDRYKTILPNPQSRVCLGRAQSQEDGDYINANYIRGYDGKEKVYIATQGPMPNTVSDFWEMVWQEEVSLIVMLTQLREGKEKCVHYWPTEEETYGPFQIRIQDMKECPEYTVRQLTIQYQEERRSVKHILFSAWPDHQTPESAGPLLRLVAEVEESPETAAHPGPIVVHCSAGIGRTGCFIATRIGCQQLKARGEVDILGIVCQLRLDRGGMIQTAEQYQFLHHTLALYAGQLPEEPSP
PostGolgi yeast: growth inhibition of a yeast mutant, post-Golgi transport screen. post-Golgi transport phenotypic cell assay. actives 0.9% (n = 98,000). inhibition, % at 10 µM;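 further: yeast cells grown in 1536-well plates; yeast grown about 18 h at 30C before absorbance read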
E coli WT exp: blocks growth of wild type E. coli BW25113; growth inhibition, % at 100 µM; actives 0.15% (n = 98,000); OD600 absorbance;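 active means growth inhibition above about 50% at one test dose, limit read from the data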;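 further: growth measured after 20 h incubation at 37 °C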
Ecoli tolC: growth inhibitors of E. coli BW25113 tolC mutant. OD615. AID 573. growth inhibition, % at 10 µM (by protocol). actives 2.2% (n = 65,000);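 active means growth inhibition at or above a cutoff equal to the mean over every tested compound plus 3 SD, cut at about 60% in these data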;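 further: growth measured after 20 h incubation at 37 °C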
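Assay system: tolC-deleted E. coli BW25113. Medium: kanamycin-containing LB broth (50 µg/mL). Dosing: 10 µM final, single dose. Timing: bacterial growth with compound for 20 h at 37 °C. Detection: A615 absorbance measurement. Read-out basis: growth inhibition in percent.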
Hits are given with their value; - = inactive; . = no result shown. Unless noted, no stated cut-off is given here; in the data, active means inhibition above about 30%; inactive means the rest.

SMILES	PLAP act	PostGolgi ctrl	HePTP inh	PostGolgi yeast	E coli WT exp	Ecoli tolC
CCc1ccc(-n2nnnc2SCC(=O)NNC(=O)c2ccco2)cc1	2.3	-	.	-	-	.
O=S(=O)(Nc1cccc(-c2cn3ccccc3n2)c1)c1ccc(-c2ccccc2)cc1	.	.	-	.	.	.
COC(=O)c1cccc(Nc2ncnc3ccc(Br)cc23)c1	.	.	-	.	.	.
O=C(Nc1ccc(Cl)cc1)NC1(C(=O)NCCCN2CCOCC2)CCCCC1	2.7	-	-	-	-	-
CC1=CC(C)(C)N2C(=O)C3(C(C#N)=C(N)Oc4cc(O)ccc43)c3cccc1c32 (stereo not drawn)	-	-	-	-	-	100
COc1ccc(C)cc1NC(=O)CC(C)=O	.	.	-	.	.	.
O=C1CC(N2CCN(Cc3ccc4c(c3)OCO4)CC2)C(=O)N1c1ccccc1 (stereo not drawn)	-	40	-	-	-	-
FC(F)(F)c1cc(Oc2ccc(Cl)cc2)nc(-c2ccccn2)n1	-	-	.	-	-	.
C(=C\c1ccccc1)/C1=Nc2ccccc2NC(c2ccccc2)C1 (stereo not drawn)	.	.	-	.	.	.
O=C(Nc1ccn(Cc2c(F)c(F)c(F)c(F)c2F)n1)c1ccc(COc2ccccc2Cl)cc1	-	-	.	-	-	.
CCN(CC)S(=O)(=O)c1ccc(NC(=O)c2ccccc2N(C)S(C)(=O)=O)cc1	2.1	-	.	-	-	.
COc1ccc(CCN2C(=O)CSC2c2ccc([N+](=O)[O-])cc2)cc1OC (stereo not drawn)	.	.	104	.	.	.
CS(=O)(=O)N(CC(O)Cn1c2ccccc2c2ccccc21)c1ccc(Cl)cc1 (stereo not drawn)	.	.	-	.	.	.
CCc1cc2c(=O)nc3n(c2s1)Cc1ccccc1/C3=C(/O)c1cccc([N+](=O)[O-])c1	-	-	.	-	-	.
Cc1ccc(N(CC(O)Cn2c3ccccc3c3ccccc32)S(C)(=O)=O)c(C)c1 (stereo not drawn)	-	51.2	.	-	-	.
Cc1onc(-c2ccccc2)c1C(=O)Nc1nnc(COc2ccc(Cl)cc2)s1	-	-	-	-	-	80
Cc1ccc(-n2c(Cc3cccn3C)nnc2SCC(=O)N2CCc3ccccc32)cc1	-	45	-	-	-	-
Cc1ccc(-c2nc3ncccc3o2)cc1NC(=O)COc1ccccc1	-	-	.	-	-	.
CCN(CC(=O)NCCc1ccc(S(N)(=O)=O)cc1)Cc1nc2cc(OC)c(OC)cc2c(=O)[nH]1	2.9	-	.	-	-	.
O=C(Nc1ccc(F)cc1F)c1cc2n(n1)C(C(F)(F)F)C1CCCCC1N2 (stereo not drawn)	-	30	-	-	-	-
Cc1cccnc1NC(=O)c1c(O)c2cccc3c2n(c1=O)CCC3	-	-	-	-	-	70
Cc1ccc(Nc2nc(CSc3nnnn3-c3ccccc3)cs2)cc1	-	34	-	-	-	94
O=C(COC(=O)c1ccccc1Nc1ccccc1)NCc1ccco1	-	32	-	-	-	-
O=C(Cc1ccccc1)Nc1ccc(C(=O)OC2CCCCC2)cc1	.	.	-	.	.	.
Cc1ccc(C)n1CCN1CCN(C(=O)CSc2nc3ccccc3nc2N2CCOCC2)CC1	-	-	-	-	-	-
SMILES	PLAP act	PostGolgi ctrl	HePTP inh	PostGolgi yeast	E coli WT exp	Ecoli tolC
O=C1c2ccccc2C(=O)c2c(NCc3cccnc3)cccc21	-	34	.	-	-	.
CCC(=O)Nc1cccc(-c2cn3ccsc3n2)c1	-	-	-	-	-	-
CCc1nnc(NC2=NCCC2)s1	-	33	-	-	-	-
O=C1c2ccccc2CC1Sc1nnc(-c2ccccn2)o1 (stereo not drawn)	2.6	-	-	-	-	-
O=C(CC1S/C(=N\N=C\c2ccccc2)NC1=O)Nc1ccc(C(=O)O)cc1 (stereo not drawn)	.	.	104	.	.	.
COc1ccc(C)cc1NC(=O)CN1CCN(c2ccccc2F)CC1	-	38	-	-	-	-
COc1ccc(CNc2ccc(Br)cc2C(=O)O)c(OC)c1	.	.	77.4	.	.	.
COc1cccc(/C=N/Nc2ccc(S(=O)(=O)O)cc2)c1O	-	-	.	-	-	.
COc1ccccc1CNC(=O)CSCc1cnn(-c2ccccc2)c1-n1cccc1	2.7	-	.	-	-	.
Cc1[nH]n2c(=O)cc(C(C)C)nc2c1-c1ccccc1	-	-	-	-	-	-
Cc1cccc(C(C)(C)C)c1OCCn1ccnc1	-	-	-	-	-	92
Cc1cc(NC(=O)c2ccc(S(=O)(=O)N3CCOCC3)cc2)nc2c1c(=O)oc1ccccc12	-	-	-	31.3	-	-
CCc1nc(N2CCCC(C)C2)c2oc3ccccc3c2n1 (stereo not drawn)	-	47	-	-	-	100
CC1=C/C(=N\N=C2\NC(=O)C(CC(=O)Nc3ccc(Cl)cc3)S2)CC(C)(C)C1 (stereo not drawn)	.	.	-	.	.	.
COc1cccc(Oc2cn[nH]c2-c2ccc(OC)cc2O)c1	2.2	92	-	94	-	97
O=S(=O)(Nc1nc2ccccc2s1)c1ccc(Cl)s1	-	31	.	-	-	.
Cc1cc2c3c(c1)C1(C(=O)N3C(C)(C)CC2C)C(C#N)=C(N)Oc2cc(O)ccc21 (stereo not drawn)	-	-	-	-	-	68
CCOC(=O)CSc1nnc(CSc2nc3sc4c(c3c(=O)[nH]2)CCC4)n1-c1ccccc1	2	-	.	-	-	.
O=c1cc(-c2ccccc2)nc(N2CCOCC2)[nH]1	.	.	-	.	.	.
Cc1cccc(C(=O)NCCc2nc3ccccc3[nH]2)c1	.	.	-	.	.	.
CC(O)C1CCC2C3CC[C@H]4CC(O)CCC4(C)C3CC3(OCCO3)C12C (stereo partly drawn)	-	33	.	-	-	.
Cc1nc2ncnn2c(N2CCN(C(c3ccccc3)c3ccccc3)CC2)c1C	-	-	-	-	-	62
COc1ccc(N2CCN(C(=O)CCNS(=O)(=O)c3ccc(Br)s3)CC2)cc1	-	-	-	84	-	-
CCOC(=O)c1c(NC(=O)CN2CCCCC2)sc2c1CCN(C(=O)OCC)C2	-	-	-	-	-	96
CCc1ccc(CCC(=O)Nc2ccccc2C(=O)O)o1	-	-	.	-	-	.
SMILES	PLAP act	PostGolgi ctrl	HePTP inh	PostGolgi yeast	E coli WT exp	Ecoli tolC
Cn1ccnc1SCC(=O)Nc1sccc1C#N	-	-	-	-	-	-
CC(=O)Nc1cccc(N(C)S(C)(=O)=O)c1	-	-	-	-	-	-
Cc1noc(NS(=O)(=O)c2ccc(NC(=O)Nc3ccc(Cl)c(Cl)c3)cc2)c1C	-	-	-	-	-	100.0
Cc1nn(-c2nc3ccccc3[nH]2)c(N)c1-c1ccc(Cl)cc1	-	72	.	-	-	.
O=C(c1ccccc1)N(Cc1ccccc1)CC(O)(c1ccccc1)c1ccccc1	.	.	-	.	.	.
CCOC(=O)C1=C(C)N=c2s/c(=C\c3cccn3C)c(=O)n2C1c1cccc(OC)c1OC (stereo not drawn)	-	33	-	-	-	-
CN(C)Cc1nc2c(c(=O)[nH]1)C(C)(C)Cc1ccccc1-2	2.3	-	.	-	-	.
Oc1cccc(C=Nc2ccccc2O)c1	.	.	-	.	.	.
Cc1ccc(-n2nc(C)c3c2OC(N)=C(C#N)C3c2ccncc2)cc1 (stereo not drawn)	-	-	-	-	-	-
O=C(NNC(=O)c1sccc1-n1cccc1)c1ccc(Cl)cc1	-	-	.	-	-	.
CC1(C)C2CC=C(/C=N/n3cnnc3)C1C2 (stereo not drawn)	-	-	-	-	-	-
O=S(=O)(c1cccc2c(S(=O)(=O)N3CCCC3)cccc12)N1CCCC1	-	-	-	-	-	-
COn1c2c(c3c4no[n+]([O-])c4ccc31)CCCC2	-	-	.	-	-	.
CCc1[nH]c(=O)c(C#N)c2c1COC(C)(C)C2	-	-	.	-	-	.
Cc1cc(Cl)cc(C)c1OCCCCn1ccnc1	-	-	-	-	-	92

Screening data (PubChem BioAssay)
